We go through 20 compounds from ChEMBL document CHEMBL3822412, “Exploiting Protein Conformational Change to Optimize Adenosine-Derived Inhibitors of HSP70” (J Med Chem, 2016).

In the first test the target is Heat shock cognate 71 kDa protein (Homo sapiens, UniProt P11142). Briefly: Binding affinity to human truncated HSC70 NBD (1 to 381 residues) by SPR analysis. The settings on record: read-out: Kd. In a few lines: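 Human HSC70-NBD (residues 1-381) amine-coupled to a CM5 chip to ~5000 RU, with 750 µM ADP present during coupling. Running buffer PBS pH 7.4 with 0.05% Tween20 and 5% DMSO. Eight-point dose response over 50–2000, 5–200 or 0.0625–2.5 µM. Flow 30 µL/min, 60 s injection, 120 s dissociation, no regeneration, unmodified reference cell. KD taken from equilibrium binding curves fitted to a 1:1 model. Geometric mean ± SEM, n≥3.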
Heat shock cognate 71 kDa protein, sequence (P11142 whole entry, the tested form may be a part): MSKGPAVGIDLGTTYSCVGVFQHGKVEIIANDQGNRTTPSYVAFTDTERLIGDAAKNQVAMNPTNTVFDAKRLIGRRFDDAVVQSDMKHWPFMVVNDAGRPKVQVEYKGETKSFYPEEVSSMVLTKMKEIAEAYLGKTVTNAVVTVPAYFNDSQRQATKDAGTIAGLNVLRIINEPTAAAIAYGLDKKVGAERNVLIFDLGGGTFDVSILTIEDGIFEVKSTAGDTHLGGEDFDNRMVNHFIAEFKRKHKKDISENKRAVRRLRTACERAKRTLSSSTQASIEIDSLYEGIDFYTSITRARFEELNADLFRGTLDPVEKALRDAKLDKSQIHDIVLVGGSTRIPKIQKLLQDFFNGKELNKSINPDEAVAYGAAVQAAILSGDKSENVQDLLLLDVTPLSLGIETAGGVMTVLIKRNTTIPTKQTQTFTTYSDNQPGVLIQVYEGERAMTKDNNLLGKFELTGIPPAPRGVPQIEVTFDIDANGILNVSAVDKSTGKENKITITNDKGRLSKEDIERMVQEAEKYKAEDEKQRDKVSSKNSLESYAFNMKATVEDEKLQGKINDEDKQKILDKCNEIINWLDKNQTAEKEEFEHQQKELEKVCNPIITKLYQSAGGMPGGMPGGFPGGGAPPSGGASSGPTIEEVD
Consider `Cc1ccc(CNc2nc3c(N)ncnc3n2[C@@H]2O[C@H](CO)[C@@H](O)[C@H]2O)cc1`, for which the Kd is 0.3 µM.
Consider `Nc1ncnc2c1nc(NCc1ccc(Cl)cc1)n2[C@@H]1O[C@H](CO)[C@@H](O)[C@H]1O`, for which the Kd worked out at 0.28 µM.
For `COc1nc2c(N)ncnc2n1[C@@H]1O[C@H](CO)[C@@H](O)[C@H]1O`, the Kd is greater than 1000 µM.
Same read-out and setting: the same measure for `Nc1ncnc2c1nc(NCc1ccc(F)cc1)n2[C@@H]1O[C@H](CO)[C@@H](O)[C@H]1O`: 0.46 µM; for `CNc1c(C(N)=O)c2c(N)ncnc2n1[C@@H]1O[C@H](CO)[C@@H](O)[C@H]1O`: 30 µM.
On the same count and under the same terms, in the case of `N#Cc1c(NCc2ccccc2)n([C@@H]2O[C@H](CO)[C@@H](O)[C@H]2O)c2ncnc(N)c12` it was 2.8 µM; in that of `CN(C)c1nc2c(N)ncnc2n1[C@@H]1O[C@H](CO)[C@@H](O)[C@H]1O`, greater than 1000 µM.
Still for that read-out and setting: in the case of `CNc1c(C#N)c2c(N)ncnc2n1[C@@H]1O[C@H](CO)[C@@H](O)[C@H]1O` it was 3.3 µM; in that of `CNc1nc2c(N)ncnc2n1[C@@H]1O[C@H](C)[C@@H](O)[C@H]1O`, 27 µM.
As to `CNc1nc2c(N)ncnc2n1[C@@H]1O[C@H](CO)[C@@H](O)[C@H]1O`, the Kd amounted to 17 µM.
Same read-out and setting: the same measure for `Nc1ncnc2c1nc(NCc1ccccc1)n2[C@@H]1O[C@H](CO)[C@@H](O)[C@H]1O`: 1.4 µM.
On the same count and under the same terms, in the case of `Nc1ncnc2c1nc(NCc1ccc3ncccc3c1)n2[C@@H]1O[C@H](CO)[C@@H](O)[C@H]1O` it was 0.72 µM.
Same read-out and setting: in the case of `Nc1ncnc2c1nc(N)n2[C@@H]1O[C@H](CO)[C@@H](O)[C@H]1O` it was 7 µM; in that of `Nc1ncnc2c1nc(NCc1ccc(Cl)c(Cl)c1)n2[C@@H]1O[C@H](CO)[C@@H](O)[C@H]1O`, 3.5 µM; in that of `C[C@H]1O[C@@H](n2cnc3c(N)ncnc32)[C@H](O)[C@@H]1O` [5'-Deoxyadenosine], 130 µM.
As for `Nc1ncnc2c1ncn2[C@@H]1O[C@H](COP(=O)(O)OP(=O)(O)O)[C@@H](O)[C@H]1O` [ADENOSINE DIPHOSPHATE], the Kd worked out at 0.32 µM.
The same measure, in the same setting: the same measure for `Nc1ncnc2c1ncn2[C@@H]1O[C@H](CO)[C@@H](O)[C@H]1O` [ADENOSINE]: 110 µM.

The test is the same for the next values; noted with them: read-out: pKd (converted).
Regarding `NC(=O)c1cn([C@@H]2O[C@H](CO)[C@@H](O)[C@H]2O)c2ncnc(N)c12` [SANGIVAMYCIN], the Kd was 3.24 µM.
The same measure, in the same setting: in the case of `N#Cc1cn([C@@H]2O[C@H](CO)[C@@H](O)[C@H]2O)c2ncnc(N)c12` [TOYOCAMYCIN] it was 91.2 µM; in that of `Nc1ncnc2c1ccn2[C@@H]1O[C@H](CO)[C@@H](O)[C@H]1O` [TUBERCIDIN], 28.2 µM.
